In data set [1] the test system is M. tb H37Rv strain. The data set is described as follows: Anti-TB activity, microplate alamarBlue assay. It counts as cell-based, Mycobacterium tuberculosis. Conditions: H37Rv MIC values converted to μM; for H37Rv, MIC: MABA; for MIC: Mycobacterium tuberculosis, H37RV, read-out: H37Rv, MIC, MABA. The essentials:
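Whole-cell M. tuberculosis H37Rv growth inhibition by microplate alamarBlue assay. MIC is the lowest concentration giving at least 90% reduction of bacterial growth, averaged over three individual measurements. It was then converted to molar units. Front-line anti-TB drugs served as positive controls.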
In general terms: The colour change of resazurin is a common sign of viable cells or microbes.

Data set [2] deals with KNS42 cells (paediatric GBM). The data set is described as follows: KNS42 cell proliferation assay. It is filed as cell-based. Conditions: Homo sapiens, KNS-42, 72 h, read-out: KNS42 prolif., IC50. The essentials: (§1)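 Human cells were kept at 37 °C, 5% CO2 with pen/strep in RPMI/10% FBS (KNS42, BT-12, BT-16), EMEM/10% FBS (DAOY) or DMEM/15% FBS (HFF1). Seeding was 2000 cells/well (KNS42 4000), followed by overnight attachment. Compound medium (0.5, 1, 2.5, 5, 7.5, 10) or 0.1% DMSO control was then applied for 72 h. MTT absorbance was read at 570/600 nm, background subtracted, and IC50 calculated.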

The test system of data set [3] is Vero cells. The data set can be described thus: Cytotoxicity against Vero cells. It is filed as cell-based. The note with it: SI = IC50(Vero)/MIC(H37Rv).
In data set [4] the test system is BT16 cells (AT/RT). The data set is described as follows: BT16 cell viability assay. Conditions: Homo sapiens, BT-16, 72 h, read-out: BT16 viability, IC50. It is filed as cell-based. An outline of the steps:
(§2)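 Cultures were grown at 37 °C, 5% CO2 with pen/strep in RPMI/10% FBS (BT-12, BT-16), EMEM/10% FBS (DAOY) or DMEM/15% FBS (HFF1). Cells were plated at 2000 per well and incubated overnight. They were then exposed for 72 h to test compound (0.5–10, six levels) or 0.1% DMSO medium. PrestoBlue fluorescence was read at 560/590 nm, background removed, and IC50 derived.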

For data set [5], the system named is HFF1 non-neoplastic human fibroblasts. The data set can be described thus: HFF1 cell proliferation assay. It is filed as cell-based. The note with it: HFF-1, 72 h, read-out: HFF1 prolif., IC50. The essentials:
as §1

The test system of data set [6] is BT12 cells (AT/RT). The data set can be described thus: BT12 cell proliferation assay. It is filed as cell-based. Conditions: Homo sapiens, BT-12, 72 h, read-out: BT12 prolif., IC50. An outline of the steps: as §1
Data set [7] concerns DAOY cells (medulloblastoma). The data set can be described thus: DAOY cell viability assay. Conditions: Homo sapiens, 72 h, read-out: DAOY viability, IC50. It counts as cell-based. An outline of the steps:
as §2

Data set [8] has as its system DAOY cells (medulloblastoma). The data set can be described thus: DAOY cell proliferation assay. It is filed as cell-based. The note with it: Homo sapiens, 72 h, read-out: DAOY prolif., IC50. An outline of the steps:
as §1

Data set [9] deals with BT12 cells (AT/RT). The data set is described as follows: BT12 cell viability assay. It counts as cell-based. Conditions: Homo sapiens, BT-12, 72 h, read-out: BT12 viability, IC50. An outline of the steps:
as §2

Data set [10] concerns BT16 cells (AT/RT). The data set can be described thus: BT16 cell proliferation assay. It counts as cell-based. Conditions: Homo sapiens, BT-16, 72 h, read-out: BT16 prolif., IC50. The essentials:
as §1

Data set [11] has as its system HFF1 non-neoplastic human fibroblasts. The data set can be described thus: HFF1 cell viability assay. It counts as cell-based. Conditions: HFF-1, 72 h, read-out: HFF1 viability, IC50. An outline of the steps: as §2
In data set [12] the test system is healthy cells. The note with it: read-out: Cytotoxicity to healthy cells, IC50; cited from earlier work.
Data set [13] has as its system M. tb H37Rv strain. The note with it: cited from earlier work.
The test system of data set [14] is KNS42 cells. The data set is described as follows: Transcriptional analysis of KNS42 cells, differential gene expression. It is filed as cell-based, human. The note with it: 10 μM, 72 hours, fold change ≥ 8, P < 0.05. The essentials:
(§3)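 KNS42 cells in RPMI/10% FBS with pen/strep, 37 °C, 5% CO2, were treated with test compound at 10 for 72 h. Cells were PBS-washed, scraped and pelleted. RNA was TRIzol-extracted, resuspended in DEPC water and quantified by Qubit broad-range assay. Samples underwent DNBSEQ eukaryotic stranded transcriptome resequencing to determine differential expression.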

Data set [15] concerns carbonic anhydrase 9 (CA9) gene. The data set is described as follows: Transcriptional analysis of KNS42 cells, CA9 expression. Conditions: 10 μM, 72 hours, versus untreated, p < 0.01. It counts as cell-based, human. An outline of the steps: as §3
The subject of data set [16] is spleen tyrosine kinase (SYK) gene. The data set can be described thus: Transcriptional analysis of KNS42 cells, SYK expression. It counts as cell-based, human. The note with it: 10 μM, 72 hours, versus untreated, p < 0.05. The essentials: as §3
In data set [17] the test system is human THP-1 cells. Conditions: cited from earlier work.
Data set [18] concerns the target cannabinoid receptor 2 (CB2). Conditions: read-out: CB2 agonistic activity, EC50; cited from earlier work.

≈ marks a conversion by molar mass, not a printed value. Read-outs that look alike come from different tables or passages of the source.

`COc1ccc2[nH]c(C(=O)NC(C)C34CC5CC(CC(C5)C3)C4)cc2c1` (centres unmarked) [Compound 8c, N-(1-(Adamantan-1-yl)ethyl)-5-methoxy-1H-indole-2-carboxamide]: in data set [1], the “H37Rv, MIC” value was 5.67 µM and the MIC – broadly, the smallest concentration in the dilution series that meets the test's criterion for growth inhibition – was less than 6 µM. Moreover, in data set [2], the IC50 – broadly, the concentration at which inhibition is half-maximal – was more than 10 µM.
As to `CC(NC(=O)c1cc2ccc(Br)cc2[nH]1)C12CC3CC(CC(C3)C1)C2` (centres unmarked) [Compound 8f, N-(1-(Adamantan-1-yl)ethyl)-6-bromo-1H-indole-2-carboxamide], the “SI (selectivity index)” value in data set [3] came out at 64. Further, the MIC in [1] came to 0.62 µM (≈ 0.249 µg/mL). In addition, the IC50 in [2] is more than 10 µM.
Take `O=C(NC(=O)c1cc2c(F)cc(F)cc2[nH]1)c1cccc(Cl)c1` [Compound 11b, N-(3-Chlorobenzoyl)-4,6-difluoro-1H-indole-2-carboxamide]: in data set [1], the “H37Rv, MIC” value was more than 96 µM. Besides, the IC50 in data set [2] is more than 10 µM.
For `O=C(NNc1ccccc1)c1cc2c(F)cc(F)cc2[nH]1` [Compound 9b, 4,6-Difluoro-N′-phenyl-1H-indole-2-carbohydrazide], in data set [1], the “H37Rv, MIC” value is more than 111 µM and the MIC was more than 96 µM. For the same molecule, in data set [2], the IC50 is more than 10 µM.
The like results for `O=C(NC(=O)c1cc2c(F)cc(F)cc2[nH]1)c1cccc(F)c1` [Compound 11a, 4,6-Difluoro-N-(3-fluorobenzoyl)-1H-indole-2-carboxamide] were, in that order, more than 101 µM, more than 96 µM and more than 10 µM.
The like results for `O=C(c1cc2c(F)cc(F)cc2[nH]1)N1CCNCC1` [Compound 14, (4,6-Difluoro-1H-indol-2-yl)(piperazin-1-yl)methanone] were, in that order, more than 121 µM, more than 121 µM and more than 10 µM.
As to `CC(NC(=O)c1cc2c(F)cc(F)cc2[nH]1)C12CC3CC(CC(C3)C1)C2` (centres unmarked) [Compound 8h, N-(1-(Adamantan-1-yl)ethyl)-4,6-difluoro-1H-indole-2-carboxamide], the IC50 in data set [2] was more than 10 µM.
In the case of `COc1cccc2[nH]c(C(=O)NC(C)C34CC5CC(CC(C5)C3)C4)cc12` (centres unmarked) [Compound 8b, N-(1-(Adamantan-1-yl)ethyl)-4-methoxy-1H-indole-2-carboxamide], in data set [2], the IC50 is more than 10 µM.
In the case of `O=C(NCc1ccccc1)c1cc2c(F)cc(F)cc2[nH]1` [Compound 9a, N-Benzyl-4,6-difluoro-1H-indole-2-carboxamide], the IC50 in [4] was 1.81 µM; in data set [2], 9.85 µM; in data set [5], 65 µM; in data set [6] it was 7.44 µM; in [7], more than 10 µM; in [8], more than 10 µM. Moreover, the IC50 in data set [9] is 890 nM; in [10], 6.06 µM; in data set [11], 119 µM. For the same molecule, in data set [1], the “H37Rv, MIC” value is more than 112 µM. Moreover, the MIC in [1] is more than 112 µM.
As to `Cc1ccc2[nH]c(C(=O)NC(C)C34CC5CC(CC(C5)C3)C4)cc2c1` (centres unmarked) [Compound 8d, N-(1-(Adamantan-1-yl)ethyl)-5-methyl-1H-indole-2-carboxamide], the MIC in data set [1] was 2.97 µM (≈ 0.999 µg/mL). The IC50 in data set [2] is more than 10 µM.
In the case of `O=C(NC12CC3CC(CC(C3)C1)C2)c1ccc(NC(=O)c2cc3c(F)cc(F)cc3[nH]2)cc1` [Compound 20, N-(4-((Adamantan-1-yl)carbamoyl)phenyl)-4,6-difluoro-1H-indole-2-carboxamide], in data set [1], the “H37Rv, MIC” value is more than 71 µM and the MIC is more than 71 µM. Also, the IC50 in data set [2] was more than 10 µM.
For `Cc1cc(C)c2cc(C(=O)NC34CC5CC(CC(C5)C3)C4)[nH]c2c1` [Compound 2, N-(1-adamantyl)-4,6-dimethylindole-2-carboxamide], in data set [12], the IC50 is more than 200 µM. Also, the MIC in data set [13] is 0.012 µM (≈ 0.00387 µg/mL).
Consider `O=C(c1cc2c(F)cc(F)cc2[nH]1)N1CCN(C(=O)C23CC4CC(CC(C4)C2)C3)CC1` [Compound 15, (Adamantan-1-yl)(4-(4,6-difluoro-1H-indole-2-carbonyl)piperazin-1-yl)methanone], for which the IC50 in [4] was 5.89 µM; in data set [2] it was 6.62 µM; in data set [5] it was 17.4 µM; in [6], more than 10 µM; in data set [7], more than 10 µM; in [8], more than 10 µM. Also, the IC50 in data set [9] is 3160 nM; in [10], more than 10 µM; in data set [11] it was 19.4 µM. For the same molecule, the “Number of genes with downregulated expression” value in data set [14] came to 9 genes. Further, the “Downregulation of CA9 expression” value in data set [15] was 15 fold. Also, in [16], the “Downregulation of SYK expression” value was 9 fold. In data set [1], the “H37Rv, MIC” value was more than 75 µM.
For `NNC(=O)c1ccncc1` [INH, isoniazid], the “H37Rv, MIC” value in data set [13] was 0.04 (ref. [6]) μg mL^−1.
For `CC[C@@H](CO)NCCN[C@@H](CC)CO` [EMB, ethambutol], the “H37Rv, MIC” value in data set [13] was 1 (ref. [6]) μg mL^−1.
Take `CC(NC(=O)c1cc2cc(Cl)ccc2[nH]1)C12CC3CC(CC(C3)C1)C2` (centres unmarked) [Compound 8e, N-(1-(Adamantan-1-yl)ethyl)-5-chloro-1H-indole-2-carboxamide]: in [2], the IC50 is more than 10 µM.
Turning to `CC(NC(=O)c1cc2ccccc2[nH]1)C12CC3CC(CC(C3)C1)C2` (centres unmarked) [Compound 8a, N-(1-(Adamantan-1-yl)ethyl)-1H-indole-2-carboxamide], in [13], the “H37Rv, MIC” value was more than 15.5 µM. Also, the MIC in data set [1] was found to be 6.2 µM (≈ 2 µg/mL). Also, the IC50 in [2] was more than 10 µM.
`CC(NC(=O)c1cc2c(Cl)cc(Cl)cc2[nH]1)C12CC3CC(CC(C3)C1)C2` (centres unmarked) [Compound 8g, N-(1-(Adamantan-1-yl)ethyl)-4,6-dichloro-1H-indole-2-carboxamide]: the “SI (selectivity index)” value in data set [3] was 128. For the same molecule, the MIC in [1] is 0.32 µM (≈ 0.125 µg/mL). Besides, the IC50 in [2] is more than 10 µM.
Take `O=C(NC12CC3CC(CC(C3)C1)C2)c1cc2ccccc2[nH]1` [Compound 3, N-(1-adamantyl)-indole-2-carboxamide]: the “Cytotoxicity against human THP-1 cells” value in data set [17] is “non-cytotoxic up to 50”. In [18], the 50% effective concentration (EC50) (usually the midpoint of the concentration-response curve) was 980 nM. Besides, in data set [2], the IC50 was more than 10 µM.
